Screens as filed in PubChem BioAssay.
HSV augment: increases HSV replication in cells; maximum fold increase; HSV replication augmentation in cells, fold increase; 220,000 compounds, 0.005% hits; AID 1956; in the data active = maximum fold increase above about 1.5; inconclusive = no clear call, values can overlap the other calls; tested in PC3 cells
ABCB1 block: human ABCB1 inhibition, ABCG2 as counter-screen. 190,000 compounds, 0.067% hits. inhibition, % at 6.6 µM. AID 1326. CCRF-Adr cells, JC-1 efflux, flow cytometry; in the data active = inhibition above about 40%;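 note: 0% = vehicle and 100% = reference inhibitor; higher value means more JC-1 retained so stronger ABCB1 efflux block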
PHOSPHO1 block: blocks human PHOSPHO1 phosphatase activity. Q8TCT1. recombinant PHOSPHO1, absorbance phosphatase assay. inhibition, % at 13.3 µM. 290,000 compounds, 1.1% hits; in the data active = inhibition above about 60%
ABCG2 block: inhibitors of human ABCG2 transporter, ABCB1 counter-screen | IgMXP3 cells, JC-1 efflux, flow cytometry | 190,000 compounds, 0.1% hits | inhibition, % at 6.6 µM | AID 1325;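 active = inhibition above 80%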;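 note: 0% = DMSO and 100% = nicardipine control wells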
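Test system: IgMXP3 cells (ABCG2) mixed with DDAO far-red-labelled CCRF-Adr cells (ABCB1). Reagent: JC-1 transporter substrate. Compound dosing: single test compound dose, 6.6 µM final. Times: 10 min compound exposure, 25 °C. Detection: flow cytometry of retained JC-1 fluorescence. Read-out basis: efflux inhibition in percent versus controls. Controls: nicardipine and DMSO wells.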
PKD1 inh: PKD1 (human) kinase inhibition; inhibition, % (no concentration beside the values); PKD1 kinase fluorescence polarization assay; AID 797; 200,000 compounds, 0.056% hits; Q15139; in the data active = inhibition above about 50%
p47phox inh: inhibitors of human p47phox binding; P14598; p47phox/p22phox peptide binding, fluorescence polarization, 2 h; inhibition, % at 24.7 µM; 220,000 compounds, 0.53% hits;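 active = inhibition above about 30%, limit read from the data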;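 note: 0% = p47phox with labelled peptide and 100% = labelled peptide alone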
Target sequence (P14598 whole entry, looked up): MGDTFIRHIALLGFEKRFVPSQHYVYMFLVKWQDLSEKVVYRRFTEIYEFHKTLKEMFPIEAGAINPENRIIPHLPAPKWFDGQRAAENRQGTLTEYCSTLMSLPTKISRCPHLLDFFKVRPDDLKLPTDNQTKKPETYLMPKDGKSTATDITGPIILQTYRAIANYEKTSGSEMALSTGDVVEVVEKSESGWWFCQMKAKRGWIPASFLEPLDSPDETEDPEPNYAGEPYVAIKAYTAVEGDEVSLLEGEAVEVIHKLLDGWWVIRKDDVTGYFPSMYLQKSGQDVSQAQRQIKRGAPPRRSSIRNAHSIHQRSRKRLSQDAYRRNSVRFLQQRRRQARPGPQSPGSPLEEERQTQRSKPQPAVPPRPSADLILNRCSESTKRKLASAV
* = called active by the depositor; i = inactive; ? = inconclusive; . = not tested or not shown; + = active, no number. An excerpt weighted towards active compounds, which were near 1.6% of everything screened.

SMILES	HSV augment	ABCB1 block	PHOSPHO1 block	ABCG2 block	PKD1 inh	p47phox inh
Cc1cccc(N2C(=O)CC(Sc3ncn[nH]3)C2=O)c1 (stereo not drawn)	i	1	7	2	1	-5
O=C(CSc1ccccc1)Nc1nnc(COc2ccc(Cl)cc2)s1	i	0	78*	1	27	-14
O=C(CN1C(=O)S/C(=C\C=C\c2ccccc2)C1=O)Nc1ccccc1C(=O)O	i	.	-5	.	.	-29
COc1ccc(CNC(=O)[C@H](C)NC(=O)N2CCn3c2nc2ccccc23)cc1	.	.	70*	.	.	.
O=C(CSc1nc2ccccc2[nH]1)c1ccc(Cl)s1	i	0	103*	0	7	-13
CC(=O)NC(=S)NNC(=O)COc1ccc(Br)cc1	i	0	61*	7	4	-8
COc1ccc(Br)cc1CNC(=O)Nc1cccs1	i	0	13	0	4	98*
COc1ccc(-c2csc3nc(-c4ccc(C)cc4)oc(=O)c23)cc1OC	i	-1	44	-5	0	43*
CCc1ccc(Nc2nnc(SCC(=O)Nc3sccc3C(N)=O)s2)cc1	i	0	15	-9	1	-19
CN1Cc2c(N3CCOCC3)nc3sc(C(=O)c4ccccc4)c(N)c3c2CC1(C)C	i	.	28	.	.	-7
N#CC1=C(N)Oc2cc3ccccc3cc2C1c1cccs1 (stereo not drawn)	i	0	62*	2	1	-24
N#CCCN(Cc1cccnc1)C(=S)Nc1ccccc1Cl	i	0	-26	1	-8	37*
CCOC(=O)N1CCN(C(=O)CSc2nnc(Cc3cccn3C)n2CCc2ccccc2)CC1	i	1	62*	2	-11	0
CC(=O)Nc1cccc(C(=O)OCc2ccc([N+](=O)[O-])cc2)c1	i	0	-16	5	3	-5
CC(/C=C(\NC(=O)c1ccccc1)C(=O)N=Nc1c(O)[nH]c2ccc(C)cc12)=C\c1ccccc1	i	0	91*	0	3	-5
CCC(C(=O)N1CCN(Cc2ccc3c(c2)OCO3)CC1)n1c(=O)[nH]c2ccccc2c1=O (stereo not drawn)	.	.	70*	.	.	.
CC(Sc1nnc(COc2ccc3ccccc3c2)n1C)C(=O)O (stereo not drawn)	i	1	76*	10	-1	-3
CC(C)NCC(O)c1ccc(O)c(O)c1 (stereo not drawn)	.	.	36	.	.	.
C=CCn1c(COc2ccccc2F)nnc1SCC(=O)NC(=O)NCc1ccco1	.	1	81*	4	-6	-25
COc1ccc(OC)c(/C=N/NC(=O)c2cc(-c3ccc(C)o3)nc3ccccc23)c1	i	3	3	9	-2	+
Cc1ccc(NC(=O)Cn2c(O)c(N=NC(=O)c3cc([N+](=O)[O-])ccc3O)c3ccccc32)cc1	i	.	-25	.	.	-19
COC(=O)c1sc(-c2ccc(Cl)cc2)cc1NC(=O)COCC(=O)O	i	.	43	.	.	-5
CCn1c(COc2ccc(Cl)cc2)nnc1SCc1nc2ccccc2[nH]1	i	-5	91*	4	0	-5
CC(=O)c1ccc(OCCCC(=O)Nc2cccc(-c3nn[nH]n3)c2)cc1	.	.	20	.	.	.
C/C=C/c1ccc(Oc2nnnn2-c2ccc(C(N)=O)cc2)c(OC)c1	i	1	0	6	-19	-7
SMILES	HSV augment	ABCB1 block	PHOSPHO1 block	ABCG2 block	PKD1 inh	p47phox inh
COc1cc(C2N(c3ccc(Cl)cc3)C(=O)C3CCCN32)cc(OC)c1OC (stereo not drawn)	i	0	-12	0	-4	-22
CCOC(=O)c1nn(-c2ccccc2)c(=O)c2c(N)scc12	i	0	25	1	-7	-20
N#CC1=C(S)N=C(N)C(c2nc(-c3ccccc3)cs2)C12CCCC2 (stereo not drawn)	i	0	43	1	-4	-41
O=C(CC1Sc2ccccc2NC1=O)OCC(=O)N1CCc2ccccc21 (stereo not drawn)	i	2	62*	8	10	-24
O=C(Nc1ccc(Cl)cc1Cl)c1ccc(-c2ccccc2)cc1	i	0	7	-2	-4	-6
C=CC[n+]1c(-c2ccc(C)cc2)csc1Nc1c(C)n(C)n(-c2ccccc2)c1=O	i	1	48	4	-4	-5
Cc1ccc(C(=O)CSC2=C(C#N)C(c3ccco3)C3=C(CC(C)(C)CC3=O)N2)cc1 (stereo not drawn)	?	0	76*	0	2	-25
CNC[C@H](O)c1ccc(O)c(O)c1	i	1	-11	4	-1	51*
C=CCn1c(C)cc(C(=O)CSc2n[nH]c(N)n2)c1C	i	1	62*	2	4	1
COc1cccc(-c2c(C(=O)N/N=C/c3ccco3)nnn2-c2nonc2N)c1	.	.	27	.	.	.
CCC1(C)N(O)C(C)(C)C(c2ccc(F)cc2)=[N+]1[O-] (stereo not drawn)	i	0	2	0	-2	-10
CC1CCC2(CC1)NC(=S)N(c1ccccc1)N2 (stereo not drawn)	i	0	100*	0	-3	-4
Cc1cc(=O)n2nc(N3CCC(C(=O)N4CCN(c5ccccc5)CC4)CC3)sc2n1	.	.	50	.	.	.
COc1ccc(-c2cc(C(F)(F)F)n3nc(C(=O)O)nc3n2)cc1	.	0	-21	0	-14	65*
CCOc1ccc(NC(=O)c2ccc(NC(=O)c3cn4c5c(c(N6CCN(C)CC6)c(F)cc5c3=O)OCC4C)cc2)cc1 (stereo not drawn)	i	-1	-15	-4	4	82*
CCCC(=O)Nc1sc(C(=O)OC)c(C)c1C(N)=O	i	0	77*	2	9	-16
O=C(c1ccco1)N1CCN(Cc2nnnn2CCc2ccccc2)CC1	i	1	14	20	-5	-8
O=C(Cc1ccc(Cl)cc1)OCc1nnc(-c2ccccc2)o1	i	-1	60*	-4	4	-14
CCOC(=O)c1ccc(N2CSC3=C(C#N)C(c4cccs4)CC(=O)N3C2)cc1 (stereo not drawn)	i	0	94*	0	-4	-29
O=C(NCc1cccnc1)C(=O)NCC(c1ccco1)N1CCN(c2ccccc2F)CC1 (stereo not drawn)	i	2	-47	1	-9	-4
O=c1c2ccccc2c(C=Nc2ccccc2O)c(O)n1-c1nccs1	?	.	-21	.	.	-22
S=C(N/N=C/c1ccc(Cl)cc1)N1CCOCC1	i	0	-5	3	-5	-13
C=CCNc1sc(C(=O)C2CC2)c(N)c1C#N	i	0	44	6	12	-18
O=C(c1ccco1)[C@@H]1[C@@H]2C(=O)N(c3ccc(Br)cc3)C(=O)[C@@H]2C2c3ccccc3C=CN21 (stereo partly drawn)	?	.	68*	.	-8	.
COCC1CCCN(Cc2nc(Cc3ccccc3)no2)C1 (stereo not drawn)	i	0	50	1	-3	7
Cc1ccccc1Nc1nnc(SCC(=O)NCc2ccco2)s1	i	0	87*	9	-9	-9
